Here are results for one compound from PMC7034990 (Science Advances, 2020).

Type in all cases: cell-based
In assay [1] the test system is F508del-CFTR CFBE41o− cells. Kind of assay: Western blot of F508del-CFTR maturation in CFBE41o− cells. Conditions: 24 hours. In outline: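 Confluent CFBE41o− cells expressing F508del-CFTR were treated with test compounds or DMSO. They were lysed in RIPA with protease inhibitors and cleared at 15,300g, 4°C, 10 min. Lysates were run on SDS-PAGE and immunoblotted with mouse monoclonal anti-CFTR. Immature core-glycosylated band B runs near 150 kDa. Bands were quantified as regions of interest and normalised to GAPDH.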

The next assay concerns the target T1, ENaC (Homo sapiens, UniProt P37088+P51168+P51170).
T1 sequence (P37088 1-669): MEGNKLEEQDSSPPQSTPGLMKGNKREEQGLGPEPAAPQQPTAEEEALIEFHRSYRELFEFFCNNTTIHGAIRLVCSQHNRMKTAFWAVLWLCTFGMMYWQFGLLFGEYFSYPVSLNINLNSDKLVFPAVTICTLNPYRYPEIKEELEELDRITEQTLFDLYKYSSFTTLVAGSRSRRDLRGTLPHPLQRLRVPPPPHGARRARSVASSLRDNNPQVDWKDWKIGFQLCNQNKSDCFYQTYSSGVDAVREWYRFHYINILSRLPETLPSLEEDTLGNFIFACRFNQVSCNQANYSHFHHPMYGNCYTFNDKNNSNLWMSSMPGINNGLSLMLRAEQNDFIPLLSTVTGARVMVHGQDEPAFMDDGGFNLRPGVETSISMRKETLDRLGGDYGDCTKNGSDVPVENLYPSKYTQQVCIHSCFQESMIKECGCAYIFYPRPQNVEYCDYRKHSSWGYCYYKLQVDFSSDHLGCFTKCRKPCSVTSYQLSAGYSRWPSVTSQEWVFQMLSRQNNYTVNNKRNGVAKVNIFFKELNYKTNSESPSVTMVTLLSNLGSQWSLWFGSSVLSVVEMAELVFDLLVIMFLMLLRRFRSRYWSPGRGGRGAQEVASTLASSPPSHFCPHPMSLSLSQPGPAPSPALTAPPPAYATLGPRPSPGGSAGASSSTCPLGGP
T1 sequence (P51168 1-640): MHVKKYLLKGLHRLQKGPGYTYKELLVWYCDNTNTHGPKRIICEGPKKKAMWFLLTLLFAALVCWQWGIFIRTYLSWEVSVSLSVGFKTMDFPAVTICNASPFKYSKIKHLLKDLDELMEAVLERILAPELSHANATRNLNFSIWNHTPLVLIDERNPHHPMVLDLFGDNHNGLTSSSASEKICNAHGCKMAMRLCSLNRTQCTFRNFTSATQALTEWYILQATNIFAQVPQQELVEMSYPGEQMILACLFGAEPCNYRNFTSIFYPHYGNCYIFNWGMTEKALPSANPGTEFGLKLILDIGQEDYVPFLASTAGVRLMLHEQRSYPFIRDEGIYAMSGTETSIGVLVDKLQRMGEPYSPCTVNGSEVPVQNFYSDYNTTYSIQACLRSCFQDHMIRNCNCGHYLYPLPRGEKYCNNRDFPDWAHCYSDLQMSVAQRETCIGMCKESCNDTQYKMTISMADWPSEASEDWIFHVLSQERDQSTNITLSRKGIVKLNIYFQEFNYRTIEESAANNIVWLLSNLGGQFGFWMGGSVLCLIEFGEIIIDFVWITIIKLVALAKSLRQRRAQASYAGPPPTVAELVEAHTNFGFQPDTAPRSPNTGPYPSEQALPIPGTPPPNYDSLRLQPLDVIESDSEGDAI
T1 sequence (P51170 1-649): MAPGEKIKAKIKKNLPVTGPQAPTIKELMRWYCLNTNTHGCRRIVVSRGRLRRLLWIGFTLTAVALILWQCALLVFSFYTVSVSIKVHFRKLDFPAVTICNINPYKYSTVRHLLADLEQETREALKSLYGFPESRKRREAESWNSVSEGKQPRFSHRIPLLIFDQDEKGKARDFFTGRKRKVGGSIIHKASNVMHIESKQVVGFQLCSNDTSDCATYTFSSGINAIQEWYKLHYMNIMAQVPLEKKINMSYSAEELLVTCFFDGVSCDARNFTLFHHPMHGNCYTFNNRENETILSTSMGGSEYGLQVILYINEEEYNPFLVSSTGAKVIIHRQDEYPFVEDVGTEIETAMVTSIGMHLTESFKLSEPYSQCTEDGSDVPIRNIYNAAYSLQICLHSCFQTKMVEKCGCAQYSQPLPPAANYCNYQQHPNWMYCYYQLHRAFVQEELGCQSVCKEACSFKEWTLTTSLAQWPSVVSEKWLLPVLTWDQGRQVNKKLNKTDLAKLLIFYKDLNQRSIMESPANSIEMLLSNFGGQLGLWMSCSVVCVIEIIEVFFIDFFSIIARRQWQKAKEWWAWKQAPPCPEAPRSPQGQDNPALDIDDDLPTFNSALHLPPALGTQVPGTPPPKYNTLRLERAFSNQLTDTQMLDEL
As to the kind of experiment: ENaC function from the response to apical amiloride. Conditions: amiloride 10 μM; correctors for 24 hr. In outline:
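Primary bronchial epithelial cells came from lung-transplant bronchi and were differentiated on porous inserts, then kept 2–3 weeks under air-liquid culture. Correctors or DMSO were given in basolateral medium. Epithelia were mounted in a vertical diffusion chamber, bicarbonate saline (126 mM NaCl, 24 mM NaHCO3, 10 mM glucose) both sides, gassed 5% CO2:95% air, 37°C. Voltage was clamped and short-circuit current recorded. ENaC was blocked with amiloride (10 μM).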

For the next assay, the target named is P574H-CFTR (Homo sapiens, UniProt P13569, P574H). As to the kind of experiment: Rescue of P574H-CFTR in FRT cells. Conditions: 37 °C or 32 °C. In outline: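 FRT cells stably co-expressing P574H-CFTR and HS-YFP (H148Q/I152L), plated at 50,000/well. After a PBS wash, cells were stimulated 25 min with forskolin 20 μM plus VX-770 1 μM. Iodide solution was then injected (final I− 100 mM) and YFP fluorescence read at 500/535 nm ex/em. Values were normalized to initial background-subtracted fluorescence. I− influx rate came from an exponential fit of the final 11 s.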
Sequence of P574H-CFTR (P13569 whole entry P574H): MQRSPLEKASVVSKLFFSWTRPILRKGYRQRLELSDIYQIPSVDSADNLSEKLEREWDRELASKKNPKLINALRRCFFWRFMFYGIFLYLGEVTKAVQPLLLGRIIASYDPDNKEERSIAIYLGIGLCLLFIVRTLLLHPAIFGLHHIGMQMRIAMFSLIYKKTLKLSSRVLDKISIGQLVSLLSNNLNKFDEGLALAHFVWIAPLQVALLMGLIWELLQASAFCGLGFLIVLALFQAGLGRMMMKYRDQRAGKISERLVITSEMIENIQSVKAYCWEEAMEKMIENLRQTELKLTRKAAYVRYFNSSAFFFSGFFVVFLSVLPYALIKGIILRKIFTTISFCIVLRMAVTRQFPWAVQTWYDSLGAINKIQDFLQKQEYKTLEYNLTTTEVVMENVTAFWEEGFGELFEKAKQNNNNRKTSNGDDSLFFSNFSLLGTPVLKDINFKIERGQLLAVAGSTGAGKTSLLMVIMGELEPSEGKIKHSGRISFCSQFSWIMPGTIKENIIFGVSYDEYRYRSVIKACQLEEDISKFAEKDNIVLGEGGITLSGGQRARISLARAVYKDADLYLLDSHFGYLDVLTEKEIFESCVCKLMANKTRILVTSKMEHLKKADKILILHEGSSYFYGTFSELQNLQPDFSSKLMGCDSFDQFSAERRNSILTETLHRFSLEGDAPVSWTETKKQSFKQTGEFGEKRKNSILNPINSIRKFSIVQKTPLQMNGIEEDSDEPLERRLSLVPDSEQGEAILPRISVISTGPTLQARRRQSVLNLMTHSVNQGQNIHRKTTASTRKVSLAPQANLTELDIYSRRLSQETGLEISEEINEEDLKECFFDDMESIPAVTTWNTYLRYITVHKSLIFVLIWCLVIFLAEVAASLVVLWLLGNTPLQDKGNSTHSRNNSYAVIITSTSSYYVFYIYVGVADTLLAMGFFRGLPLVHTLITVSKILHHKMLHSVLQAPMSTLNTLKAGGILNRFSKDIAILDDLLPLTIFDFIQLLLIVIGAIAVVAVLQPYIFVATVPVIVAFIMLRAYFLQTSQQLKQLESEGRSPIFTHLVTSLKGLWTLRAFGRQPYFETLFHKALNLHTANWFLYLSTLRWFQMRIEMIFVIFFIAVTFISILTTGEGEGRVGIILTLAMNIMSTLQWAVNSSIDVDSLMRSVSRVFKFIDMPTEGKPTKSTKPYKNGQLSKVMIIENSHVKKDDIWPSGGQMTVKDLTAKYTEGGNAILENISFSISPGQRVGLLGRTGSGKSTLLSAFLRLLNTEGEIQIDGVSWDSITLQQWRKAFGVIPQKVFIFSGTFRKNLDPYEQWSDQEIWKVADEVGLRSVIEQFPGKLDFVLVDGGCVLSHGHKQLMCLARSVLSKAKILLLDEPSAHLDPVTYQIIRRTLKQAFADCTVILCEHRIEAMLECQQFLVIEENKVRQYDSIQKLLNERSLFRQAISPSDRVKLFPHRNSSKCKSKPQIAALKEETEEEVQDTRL

Each structure is given as a SMILES string.

As to `CN(C(=O)c1cccc(-n2nc(C(F)(F)F)c3c2[C@@H](Oc2ccc(C(=O)O)cc2)CCC3)c1)c1ccc2c(c1)OC(F)(F)O2` [ARN23765], the “F508del-CFTR maturation, band C” value in assay [1] is “at low concentrations was also observed”. For the same compound, the “amplitude of the response to apical amiloride, ENaC function” value at ENaC is “modestly reduced”. Besides, the “P574H-CFTR function” value on P574H-CFTR is “improves the function of P574H-CFTR, particularly in combination with low temperature”.
